Source: ChEMBL document CHEMBL2062416, “Synthesis and biological evaluation of some novel 1-indanone thiazolylhydrazone derivatives as anti-Trypanosoma cruzi agents” (Eur J Med Chem, 2012)

How the values were obtained:
Vero = experiment: Cytotoxicity against african green monkey Vero cells up to 100 uM after 24 hrs by MTT assay; assay type: cell-based; conditions: chlorocebus sabaeus
Outline: (§1)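 Vero cells grown in MEM or RPMI with 10% FBS, penicillin, streptomycin, glutamine; seeded at 9×10^5 cells/mL, compounds (12.5–200.0 µM) added after 48 h, 24 h exposure. PBS wash, MTT at 0.5 mg/mL final, 1 h 37 °C, formazan dissolved in DMSO, A570 with blank subtraction. Repeated at least three times, four samples per assay.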

Trypanosoma cruzi [1] = experiment: Trypanocidal activity against bloodstream trypomastigotes of Trypanosoma cruzi infected in mouse blood assessed as lytic effect after 24 hrs; assay type: functional, organism-based
Outline: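 Blood from infected CF1 mice (Tulahuen, Tul 2) diluted to 1.5×10^6 trypomastigotes/mL; compounds 0.30–350 µM, duplicates, 24 h. Live parasites counted in Neubauer chamber; %I = [1−CDt/CDc]×100 versus untreated. IC50 by linear regression of %I on log concentration. Means ± SD of three experiments.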

Trypanosoma cruzi [2] = experiment: Trypanocidal activity against epimastigotes of Trypanosoma cruzi Tulahuen 2 assessed as inhibition of parasite growth after 4 days by trypan blue staining; assay type: functional, organism-based; conditions: Tulahuen 2, 96 h
Outline: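 Epimastigotes (Tulahuen, Tul 2) from 5-day cultures grown at 28 °C in liver/infusion medium with hemin, started at 1.5–2.5×10^6 cells/mL, exposed 4 days to compounds (typically 1.50–15 or 0.5–2.5 µM), triplicate; benznidazole 2.50–15 µM positive control. Motile cells counted in Neubauer chamber; %I from density change versus untreated; IC50 by linear regression on log concentration.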

[3] = biological target: Cruzipain (Trypanosoma cruzi) (UniProt P25779); experiment: Inhibition of epimastigotes of Trypanosoma cruzi cruzipain using Bz-Pro-Phe-Arg-pNA as substrate at 20 uM by spectrophotometric analysis
Outline: (§2)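 Cruzipain purified from epimastigote cell-free extract by ConA-Sepharose affinity chromatography. 1 mL reaction: Tris-acetate pH 8.2 (50 µmol), 2-mercaptoethanol (10 µmol), Bz-Pro-Phe-Arg-pNA (0.3 µmol); followed at 410 nm. Compounds added in DMSO; vehicle controls with matching DMSO; E-64 reference inhibitor. Percent inhibition relative to enzyme without drug.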

Trypanosoma cruzi [4] = experiment: Inhibition of ergosterol biosynthesis in epimastigotes of Trypanosoma cruzi assessed as ratio of squalene/ergosterol at 25 uM after 24 hrs by TLC analysis (reference value: 0.76); assay type: functional
[5] = biological target: Cruzipain (Trypanosoma cruzi) (UniProt P25779); experiment: Inhibition of epimastigotes of Trypanosoma cruzi cruzipain using Bz-Pro-Phe-Arg-pNA as substrate at 10 uM by spectrophotometric analysis; outline: as §2
[6] = biological target: Cruzipain (Trypanosoma cruzi) (UniProt P25779); experiment: Inhibition of epimastigotes of Trypanosoma cruzi cruzipain using Bz-Pro-Phe-Arg-pNA as substrate at 50 uM by spectrophotometric analysis; outline: as §2
[7] = Cytotoxicity against african green monkey Vero cells after 24 hrs by MTT assay; assay type: cell-based; conditions: chlorocebus sabaeus; outline: as §1
Trypanosoma cruzi [8] = experiment: Trypanocidal activity against amastigotes of Trypanosoma cruzi expressing beta-galactosidase gene infected in mouse J774 cells assessed as inhibition of parasite growth after 7 days; assay type: functional, organism-based; conditions: J774, 168 h
Outline: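 J774 macrophages, 5×10^3/well, infected with β-galactosidase-expressing blood trypomastigotes (clone C4) at 10:1 parasite:cell for 24 h, washed, then compounds (2–100 µM) in phenol red-free RPMI, duplicates, 7 days. Developed with 1% NP-40 and 100 µM CPRG, 4 h 37 °C, A570; uninfected ± compound wells correct colour. IC50 by linear regression of %I against log concentration.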

Sequence of Cruzipain (Trypanosoma cruzi) (P25779 123-467 limits assumed): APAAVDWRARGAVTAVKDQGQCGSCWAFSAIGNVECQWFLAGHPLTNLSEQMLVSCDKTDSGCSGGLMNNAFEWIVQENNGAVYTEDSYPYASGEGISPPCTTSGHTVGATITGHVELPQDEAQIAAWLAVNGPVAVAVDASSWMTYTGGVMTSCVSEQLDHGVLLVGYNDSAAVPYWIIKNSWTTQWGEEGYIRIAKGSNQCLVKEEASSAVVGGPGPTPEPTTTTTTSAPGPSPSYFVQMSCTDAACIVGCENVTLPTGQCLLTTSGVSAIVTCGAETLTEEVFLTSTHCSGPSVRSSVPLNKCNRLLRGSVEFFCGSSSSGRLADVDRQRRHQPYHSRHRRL

| SMILES | Activity (Vero) | IC50 (Trypanosoma cruzi [1]) | IC50 (Trypanosoma cruzi [2]) | inhibition [3] | Ratio (Trypanosoma cruzi [4]) | inhibition [5] | inhibition [6] | CC50 at 24 h [7] | IC50 (Trypanosoma cruzi [8]) |
| --- | --- | --- | --- | --- | --- | --- | --- | --- | --- |
| Cc1ccc2c(c1)CC/C2=N\Nc1nc(-c2ccccc2)cs1 | Non-toxic | 172 µM | 4.69 µM | – | – | – | – | – | – |
| Cc1ccc(-c2csc(N/N=C3\CCc4ccccc43)n2)cc1 | Non-toxic | > 500 µM | > 15 µM | 5% | 0.76 | 8% | 5% | – | – |
| O=C(Cn1ccnc1[N+](=O)[O-])NCc1ccccc1 [BENZNIDAZOLE] | – | 30.3 µM | 5.39 µM | – | – | – | – | 82.8 µM | – |
| Cc1ccc(-c2csc(N/N=C3\CCc4cc(C)ccc43)n2)cc1 | Non-toxic | 87 µM | 5.24 µM | 0% | – | 0% | 0% | – | 1.35 µM |
| Clc1ccc(-c2csc(N/N=C3\CCc4ccccc43)n2)cc1 | Non-toxic | 308 µM | 8.62 µM | – | – | – | – | – | – |
| c1ccc(-c2csc(N/N=C3\CCc4ccccc43)n2)cc1 | Non-toxic | > 500 µM | 19 µM | – | – | – | – | – | – |
| Cc1cccc2c1CC/C2=N\Nc1nc(-c2ccccc2)cs1 | Non-toxic | 48.9 µM | 7.08 µM | 0% | – | 3% | 0% | – | 0.68 µM |
| O=[N+]([O-])c1cccc2c1CC/C2=N\Nc1nc(-c2ccc(Cl)cc2)cs1 | Non-toxic | 597 µM | 17.1 µM | – | – | – | – | – | – |
| COc1cccc2c1CC/C2=N\Nc1nc(-c2ccc(Cl)cc2)cs1 | Non-toxic | 19.7 µM | 11.8 µM | 0% | – | 0% | 0% | – | 0.84 µM |
| Cc1cccc2c1CC/C2=N\Nc1nc(-c2ccc(Cl)cc2)cs1 | Non-toxic | 20 µM | 4.53 µM | 0% | 1.25 | 3% | 3% | – | 0.09 µM |
| Cc1ccc2c(c1)/C(=N/Nc1nc(-c3ccccc3)cs1)CC2 | Non-toxic | 22.7 µM | 4.27 µM | 0% | – | 3% | 0% | – | 3.96 µM |
| Cc1ccc(-c2csc(N/N=C3\CCc4ccc(C)cc43)n2)cc1 | Non-toxic | 49.5 µM | 4.08 µM | 0% | 0.8 | 3% | 0% | – | 0.27 µM |
| CN(C/C=C/C#CC(C)(C)C)Cc1cccc2ccccc12 [TERBINAFINE] | – | – | – | – | 1.54 | – | – | – | – |
| Cc1ccc2c(c1)/C(=N/Nc1nc(-c3ccc(Cl)cc3)cs1)CC2 | Non-toxic | 61.1 µM | 8.59 µM | – | – | – | – | – | – |
| COc1cc2c(cc1OC)/C(=N/Nc1nc(-c3ccc(Cl)cc3)cs1)CC2 | Non-toxic | 404 µM | 7.17 µM | – | – | – | – | – | – |
| COc1cc2c(cc1OC)/C(=N/Nc1nc(-c3ccccc3)cs1)CC2 | Non-toxic | 195 µM | 10.1 µM | – | – | – | – | – | – |
| Cc1ccc(-c2csc(N/N=C3\CCc4c(C)cccc43)n2)cc1 | Non-toxic | 17.2 µM | 4.36 µM | 2% | 2.92 | 4% | 0% | – | 0.72 µM |
| CC(C)C[C@H](NC(=O)[C@H]1O[C@@H]1C(=O)O)C(=O)NCCCCN=C(N)N | – | – | – | – | – | 62% | – | – | – |
| Cc1ccc2c(c1)CC/C2=N\Nc1nc(-c2ccc(Cl)cc2)cs1 | Non-toxic | 372 µM | 7.15 µM | – | – | – | – | – | – |
| COc1cc2c(cc1OC)/C(=N/Nc1nc(-c3ccc(C)cc3)cs1)CC2 | Non-toxic | 69.6 µM | > 15 µM | 0% | – | 0% | 0% | – | 7.72 µM |
